Calls of active or inactive are those of the source. No cut-off for these calls is given here.

The target of test [1] is T1, 14-alpha sterol demethylase (Neosartorya fumigata (Aspergillus fumigatus)) (UniProt Q96W81).
T1 sequence (whole entry): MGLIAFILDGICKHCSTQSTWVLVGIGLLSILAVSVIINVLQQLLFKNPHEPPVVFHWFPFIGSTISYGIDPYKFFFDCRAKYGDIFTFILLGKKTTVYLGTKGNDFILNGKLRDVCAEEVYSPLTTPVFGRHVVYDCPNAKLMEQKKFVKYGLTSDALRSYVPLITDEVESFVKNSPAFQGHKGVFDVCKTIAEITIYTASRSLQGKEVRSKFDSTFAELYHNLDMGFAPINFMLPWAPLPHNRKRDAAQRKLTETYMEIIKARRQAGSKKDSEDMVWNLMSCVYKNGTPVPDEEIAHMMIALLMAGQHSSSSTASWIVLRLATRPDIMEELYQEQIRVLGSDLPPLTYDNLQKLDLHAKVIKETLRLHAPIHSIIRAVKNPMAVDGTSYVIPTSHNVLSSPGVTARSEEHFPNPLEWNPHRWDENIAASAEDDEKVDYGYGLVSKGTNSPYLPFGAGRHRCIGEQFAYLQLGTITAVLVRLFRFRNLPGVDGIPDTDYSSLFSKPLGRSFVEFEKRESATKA
Nature of the test: Binding affinity to Aspergillus fumigatus AF293 sterol 14-alpha demethylase isoenzyme B expressed in Escherichia coli assessed as generation of type I difference spectrum at 4.8 uM.

Test [2] addresses T1, 14-alpha sterol demethylase (Neosartorya fumigata (Aspergillus fumigatus)). The test can be described thus: Binding affinity to Aspergillus fumigatus AF293 sterol 14-alpha demethylase isoenzyme B expressed in Escherichia coli assessed as spectral dissociation constant. The method, boiled down:
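His-tagged CYP51 (Af293 sequence, codon-optimised, E. coli-expressed), cholate-solubilised and Ni-NTA purified, at 1 μM in 0.1 M Tris-HCl pH 8.1 with 25% glycerol. Azole (0.05 mg/ml DMSO stock) titrated in split 4.5 mm cuvettes, with DMSO added to the reference. Difference spectra were read at 500–350 nm. Peak-to-trough change was plotted against concentration. Kd came from Morrison (tight binding), Michaelis-Menten or Hill fits.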

Test [3] has the same target. Nature of the test: Binding affinity to 1 uM recombinant Aspergillus fumigatus AF293 sterol 14-alpha demethylase isoenzyme B from Escherichia coli membrane suspension assessed as spectral dissociation constant.

For the compound `C=C(CC[C@@H](C)[C@H]1CC[C@@]2(C)C3=C(CC[C@]12C)[C@@]1(C)CC[C@H](C)C(C)(C)C1CC3)C(C)C` (stereo not given in full), the outcome in test [1] was Active. In addition, the Ks in test [2] was 22.6 µM; in test [3], 4.1 µM.
For the compound `CC(C)=CCC[C@@H](C)[C@H]1CC[C@@]2(C)C3=C(CC[C@]12C)[C@@]1(C)CC[C@H](O)C(C)(C)[C@@H]1CC3`, the Ks is 8.6 µM in test [2] and 3.1 µM in test [3].

The values above are taken from ChEMBL document CHEMBL1671727, “Expression, purification, and characterization of Aspergillus fumigatus sterol 14-alpha demethylase (CYP51) isoenzymes A and B” (Antimicrob Agents Chemother, 2010).
